# MC4R ag barr – agonists of human melanocortin 4 receptor (MC4R) beta-arrestin. P32245. U2OS MC4R beta-arrestin complementation, luminescence; percent of melanotan II response, DMSO zero. activation, % at 8.9 µM. hit rate 0.98% among 360,000. AID 540308;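 active means activation above a per-plate cutoff, the mean activation of sample wells on that plate plus 3 SD, cut at about 8% in these data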
# Target sequence (P32245 whole entry, looked up): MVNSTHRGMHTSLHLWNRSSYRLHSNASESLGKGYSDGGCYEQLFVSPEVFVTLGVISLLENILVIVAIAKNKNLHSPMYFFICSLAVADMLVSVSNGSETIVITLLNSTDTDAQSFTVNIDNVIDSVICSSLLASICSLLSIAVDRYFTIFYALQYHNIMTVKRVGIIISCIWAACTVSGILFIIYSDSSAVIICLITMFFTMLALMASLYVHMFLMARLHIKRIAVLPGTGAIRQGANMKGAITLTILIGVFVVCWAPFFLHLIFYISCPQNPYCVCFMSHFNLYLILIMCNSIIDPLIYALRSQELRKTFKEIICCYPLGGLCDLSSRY
# MsrA inhibitor – inhibitors of bovine MsrA; purified bovine MsrA, absorbance read-out; inhibition, % at 15.5 µM; hit rate 0.75% among 360,000; AID 651718; in the data active means inhibition above about 4.5%;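 further: 0% = vehicle wells with enzyme and 100% = reference inhibitor wells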
# MC4R antag cAMP – human MC4R antagonism in cAMP assay | MC4R-expressing cells, MTII-stimulated cAMP, LANCE TR-FRET | hit rate 0.48% among 360,000 | P32245 | inhibition, % at 6.5 µM;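 active means inhibition above its plate's cutoff, the mean of tested wells on that plate plus 3 SD, cut at about 29% in these data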;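 further: 0% = Melanotan II alone and 100% = Melanotan II plus saturating MCL0020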
#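 material = U2OS cells stably expressing human melanocortin 4 receptor (MC4R) | also added = Melanotan II challenge | dosing = single nominal compound dose of 6.5 µM | detection = TR-FRET with Eu-cAMP and labeled anti-cAMP, 671 nm | replication = singlicate | timing = compound 30 min, challenge 1 h, detection 1 h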
# MsrA act – activators of bovine methionine sulfoxide reductase A | purified bovine MsrA, absorbance read-out | activation, % at 10.6 µM | hit rate 0.3% among 360,000 | AID 602163; in the data active means activation above about 7.5%;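 further: 0% = vehicle and 100% = reference activator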
# An asterisk follows results filed as active; nt = not tested or not shown. Compounds with a hit are over-represented: about 2.3% of the library has one in this group of screens.
SMILES,MC4R ag barr,MsrA inhibitor,MC4R antag cAMP,MsrA act
CCN1/C(=C(\O)c2ccccc2)C(=O)c2ccccc2S1(=O)=O,3.6,4.8*,6.1,-3.1
S=c1[nH]nc(-c2ccccc2)o1,0.3,-0.2,25.0,3.1
N#C/C(=C/c1ccccc1OCc1ccc(F)cc1)c1ccc(C(=O)O)cc1,-0.5,1.1,9.6,-3.0
Clc1ccc(OCc2nn3c(-c4ccccc4)nnc3s2)c(Cl)c1,8.9*,-0.2,11.8,-3.6
CCn1c(CCCOc2ccc(Cl)cc2Cl)nnc1SCC(=O)Nc1cccc(F)c1,9.8*,0.1,5.5,-7.2
O=C(c1ccc(Cl)cc1)c1c[nH]c(C(=O)NNc2cccc(Cl)n2)c1,8.3*,-0.4,-2.4,-13.6
O=S(=O)(c1ccc(Cl)cc1)n1ccc2cccnc21,-2.2,1.4,4.2,-0.2
O=C1OC(COCC#Cc2ccccc2)CN1c1ccccc1 (stereo not drawn),-2.3,-0.1,-1.7,1.6
O=C(N/N=C/c1ccc[nH]1)c1ccccc1O,-3.0,4.3,-8.2,-5.3
CCCCCCCCN1[C@@H](CC(=O)OCC)c2cc(F)ccc2S1(=O)=O,3.4,0.7,11.8,1.4
Cc1ccc(NC(=O)CNc2cccc(S(=O)(=O)N3CCCC3)c2)cc1F,0.2,-0.3,4.5,-2.6
COc1cc(CNCc2ccccn2)ccc1OCc1ccc(Cl)cc1Cl,9.2*,-0.1,29.8*,-9.6
Cc1ccc(C)c(Cn2nnc3c(=O)[nH]c(C4CCCN(C(=O)C5CCCCC5)C4)nc32)c1 (stereo not drawn),3.5,-0.7,11.2,2.8
Cc1c(Cl)cccc1NC(=O)Nc1cnccn1,-2.4,0.1,-0.2,-1.9
O=C(NCCNS(=O)(=O)c1cccc(C(F)(F)F)c1)c1cc(OCC(F)(F)F)ccc1OCC(F)(F)F,28.2*,0.9,3.1,-11.5
CC(Oc1ccccc1Cl)C(=O)N1CCCN(C)CC1 (stereo not drawn),-1.7,-1.3,4.9,-3.0
COc1ccc(C(CC(=O)N2CCCC2)c2c(OC)cc(OC)c3c(-c4ccccc4)cc(=O)oc23)cc1 (stereo not drawn),-1.6,0.0,2.0,9.0*
COCCCNCCCOc1ccc(Cl)cc1C(C)(C)C,10.1*,0.4,-2.3,-0.9
O=C(c1ccccc1)c1cc2cc(Cl)ccc2[nH]1,8.3*,0.2,2.1,-2.8
O=C(CN1C(=O)NC2(CCc3ccccc32)C1=O)c1ccc(Br)s1 (stereo not drawn),-1.6,-0.6,5.3,-2.9
COc1ccc(CN(C)S(=O)(=O)c2nnc(NC(=O)c3ccccc3OC)s2)cc1OC,0.1,-0.4,1.5,-8.3
CNCCOc1ccc(Cl)c(Cl)c1,-2.9,0.8,14.7,3.7
O=C(c1ccccc1)c1c[nH]cc1-c1ccccc1,-3.3,-0.8,8.2,-2.1
C=CC[C@H](CC(=O)NCCO)C(=O)N[C@H](COC(=O)[C@@H](CC=C)CC(=O)OC(C)(C)C)Cc1c[nH]c2ccccc12,-1.3,0.4,2.0,-9.4
CCN(CC)c1ccc2c(-c3ccc(S(=O)(=O)O)cc3S(=O)(=O)[O-])c3ccc(=[N+](CC)CC)cc-3oc2c1,-3.8,nt,50.3*,-2.4
SMILES,MC4R ag barr,MsrA inhibitor,MC4R antag cAMP,MsrA act
CCOC(=O)c1[nH]c2ccc(Cl)cc2c1NC(=O)c1nonc1C,8.9*,-0.8,3.7,-1.8
CC(=O)Nc1ccc(NC(=O)CSc2nc(=O)n3cccc(C)c3n2)cc1,-2.3,0.7,-1.5,-6.2
COc1ccccc1N1CCN(C(=O)c2cc3sccc3n2C)CC1,-0.5,-0.1,3.2,-6.8
CCOC(=O)Cc1ccc(Nc2nc(NCc3ccccc3)nc3ccsc23)cc1,8.5*,2.5,9.9,-0.4
COc1cccc(-c2sc3ccccc3c2-c2ccc(OCCN3CCCCC3)cc2)c1,18.0*,nt,16.7,-0.7
CC(=O)/C(=N/Nc1ccc([N+](=O)[O-])cc1)N1CCCc2ccccc21,1.1,-0.4,22.4,-0.6
CCCCC(=O)NCCc1cc2c(C)ccc(C)c2[nH]c1=O,0.4,1.3,6.8,-6.8
Cc1ccc2nc(NC(=O)CSCc3ccccc3)sc2c1,8.9*,0.2,-4.8,-10.3
COc1ccc(CNC[C@@H](CCCCN(C)Cc2ccc(OC)cc2)N2C[C@H](c3ccccc3)N(CCc3ccc(Cl)c(Cl)c3)C(=O)C2=O)cc1,25.0*,nt,30.0*,0.7
CCOc1ccc2nc(SCC(=O)Nc3ncccn3)[nH]c2c1,-0.2,0.0,1.2,-4.6
CCCCCCCCCCCCCCCC[n+]1ccc(C(N)=O)cc1,9.2*,-1.4,21.6,-3.3
C=CCc1ccccc1OCC(O)CN1CCN(c2ccc(OC)cc2)CC1 (stereo not drawn),8.7*,0.5,22.2,-1.0
FC(F)(F)c1cc(CCN2CCNC[C@@H]2CC2CCCCC2)cc(C(F)(F)F)c1,8.7*,-2.8,1.0,-6.6
CCC(C)(C)c1ccc(OCCCC[n+]2ccc(C)cc2)c(C(C)(C)CC)c1,nt,-0.7,nt,nt
Cc1ccc(OCCOCCNC(C)C)c(Br)c1,1.2,0.5,0.8,-9.5
CCCn1c(CCNc2nc(-c3ccc(Cl)c([N+](=O)[O-])c3)cs2)nc2cc(Cl)c(Cl)cc21,-0.6,-1.1,7.4,-2.5
Cc1ccc(NC(=O)NCCSc2ccc(C)cc2)cc1,8.5*,0.8,11.9,-0.6
COc1cccc(-c2sc3cc(OC)c(OC)cc3c2-c2ccc(OCCN3CCCCC3)cc2)c1,11.3*,nt,14.0,-2.0
CCCCNC(=O)c1cc2c(=O)n3cccc(C)c3nc2s1,-1.6,0.3,-1.7,-6.5
Cc1nc(NC(=O)c2ccco2)sc1-c1csc(Nc2ccc(Cl)cc2Cl)n1,8.5*,2.2,27.1,-2.7
O=C(c1ccco1)N1N=C(c2cccs2)CC1c1ccccc1O (stereo not drawn),2.2,5.9*,-1.7,-5.2
NS(=O)(=O)c1ccc(NC(=O)/C=C/c2ccc3c(c2)OCO3)cc1,-3.1,1.9,6.0,-4.8
COc1ccc(C)c2sc(N(CCN(C)C)C(=O)/C=C/c3cccs3)nc12,28.9*,3.3,-2.1,-3.4
CN(C)c1ccc(/C=C/C(=O)c2cccc(Br)c2)cc1,0.6,-0.5,7.3,-0.6
Cc1ccc(-c2cc3c(nn2)-c2ccccc2C3=O)cc1,-2.2,-0.5,-9.7,4.8
SMILES,MC4R ag barr,MsrA inhibitor,MC4R antag cAMP,MsrA act
O=C(Nc1ccc2oc(-c3ccc4ccccc4c3)nc2c1)c1ccc2c(c1)OCCO2,8.6*,-1.2,17.6,-2.5
COC(=O)c1ccc2c(c1O)C(=O)c1ccccc1C2=O,-1.5,0.2,-1.5,9.3*
CC(=O)Nc1cc(-c2ccccc2F)cn2c(-c3ccccc3)cnc12,8.3*,-0.1,9.7,-1.8
O=C(/C=C/c1ccc(OCCCF)cc1)NCc1ccc(Cl)c(Cl)c1,8.9*,0.1,9.2,-2.1
Cc1ccccc1/C=N/Nc1ccnc2cc(Cl)ccc12,8.5*,0.5,-2.2,4.4
N#Cc1ccc(Nc2nc(-c3ccc(O)cc3O)cs2)cc1C(F)(F)F,19.8*,nt,12.7,-2.7
COc1cccc(-c2sc3ccc(OC)cc3c2-c2ccc(OCCN3CCCC3)cc2)c1,27.3*,nt,11.0,-1.5
COc1cccc(/C=C/C(=O)Nc2ccc3[nH]c(=O)[nH]c3c2)c1,-0.3,2.8,1.3,-2.5
COC(=O)C[C@@H]1C=C[C@@H](NC(=O)Nc2cccc(F)c2)[C@@H](CO)O1,nt,-1.2,nt,nt
Cc1ccccc1OCC(O)CN1CCN(c2ccc(Cl)cc2)CC1 (stereo not drawn),8.2*,1.2,7.5,6.1

# From PubChem
